Bioassay records: PubChem BioAssay, Johns Hopkins Ion Channel Center
TRPC4 act: activators of mouse TRPC4 channel; HEK293 TRPC4beta/mu-opioid, Fluo4 calcium fluorescence; stronger effect = higher value; B-score at 10 µM; 310,000 compounds, 0.49% hits;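 active means B-score above 5 SD of library B-scores, and initial fluorescence ratio not above library mean plus 5 SD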;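 further: positive B-score marks a calcium rise read as TRPC4 activation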
Target sequence (Q9QUQ5 whole entry, looked up): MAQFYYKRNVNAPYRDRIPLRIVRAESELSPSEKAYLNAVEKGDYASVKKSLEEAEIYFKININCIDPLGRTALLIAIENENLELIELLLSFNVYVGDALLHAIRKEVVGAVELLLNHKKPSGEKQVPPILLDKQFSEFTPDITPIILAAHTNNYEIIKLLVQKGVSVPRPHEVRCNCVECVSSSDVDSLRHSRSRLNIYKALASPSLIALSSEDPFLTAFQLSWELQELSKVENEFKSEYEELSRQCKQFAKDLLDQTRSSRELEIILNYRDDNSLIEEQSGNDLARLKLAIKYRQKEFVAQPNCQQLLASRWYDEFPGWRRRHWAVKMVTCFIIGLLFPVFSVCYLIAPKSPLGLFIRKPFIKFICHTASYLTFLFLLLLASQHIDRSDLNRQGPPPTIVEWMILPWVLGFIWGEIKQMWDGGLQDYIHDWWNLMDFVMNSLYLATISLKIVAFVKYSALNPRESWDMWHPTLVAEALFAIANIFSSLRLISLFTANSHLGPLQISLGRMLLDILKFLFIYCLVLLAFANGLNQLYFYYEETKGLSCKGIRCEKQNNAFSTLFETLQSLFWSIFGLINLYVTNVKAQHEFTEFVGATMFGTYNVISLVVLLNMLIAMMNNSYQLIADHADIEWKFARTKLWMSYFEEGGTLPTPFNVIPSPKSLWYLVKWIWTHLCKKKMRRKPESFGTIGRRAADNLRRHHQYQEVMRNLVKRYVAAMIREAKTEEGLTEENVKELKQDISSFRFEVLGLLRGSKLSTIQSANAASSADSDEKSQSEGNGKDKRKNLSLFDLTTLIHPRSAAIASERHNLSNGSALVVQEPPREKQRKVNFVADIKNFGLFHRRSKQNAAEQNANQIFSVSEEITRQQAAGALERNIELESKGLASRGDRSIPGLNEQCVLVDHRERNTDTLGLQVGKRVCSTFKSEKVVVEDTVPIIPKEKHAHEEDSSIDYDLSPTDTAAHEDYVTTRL
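Test system: HEK293 cells stably co-expressing mouse TRPC4beta and mu-opioid receptor | Schedule: Fluo4 dye loading 45 min at room temperature, 110 s recording | Measured by: Kinetic Fluo4 calcium fluorescence, 5 s baseline at 1 Hz | Evaluation: B score of integrated ratio | Controls: Buffer (low) and maximal DAMGO (high)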
TRPC6 activator: activates the mouse TRPC6 cation channel. HEK293-TRPC6 membrane potential dye fluorescence; stronger effect = higher value. B-score at 10 µM. 310,000 compounds, 0.13% hits. AID 2550;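 active means B-score of the integrated fluorescence ratio above library mean plus 3 SD, and starting fluorescence ratio within library mean plus 5 SD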;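 further: higher score means more depolarization so channel activation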
TRPC4 PAM: allosteric potentiators of mouse TRPC4 channel. 310,000 compounds, 0.42% hits. HEK293 TRPC4beta/mu-opioid, DAMGO EC20, Fluo-4 Ca2+ flux; stronger effect = higher value. Q9QUQ5. B-score at 10 µM. AID 2227;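 active means B-score of calcium response area above 5 SD of library B-scores, with initial fluorescence ratio within 5 SD of library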
TRPC4 inh: inhibitors of mouse TRPC4 channel; B-score at 10 µM; 300,000 compounds, 0.39% hits; AID 2247; HEK293 TRPC4beta/mu-opioid, DAMGO-evoked Fluo4 calcium flux; stronger effect = lower value;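 active means B-score over 3 SD under the library average, no early fluorescence shift, positive overall ratio signal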
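System: stable TRPC4beta/mu-opioid receptor HEK293 cells; Dosing: single-point compound dosing; Measured by: Fluo4 Ca2+ flux fluorescence; Read-out basis: per-well B score of integrated baseline-normalized Fluo4 ratio.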
TRPC6 inh: mouse TRPC6 channel inhibition; Q61143; HEK293-TRPC6, membrane potential dye, ACh-evoked depolarization; stronger effect = lower value; B-score at 10 µM; 310,000 compounds, 1.1% hits; AID 2553;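 active means B-score under library mean minus 3 SD, initial fluorescence not abnormally high, positive integrated signal ratio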;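 further: B-score derived from integrated fluorescence ratio over the kinetic read; more negative B-score means stronger inhibition of depolarization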
TRPC4 spec 2: mouse TRPC4 off-target activity of TRPC6 inhibitors, second screen; shares compounds with TRPC6 inh; HEK293 TRPC4/MOR, membrane potential dye fluorescence; channel activated by saturating DAMGO dose; inhibition, % at 10 µM; 920 compounds, 42% hits; AID 2776;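 active means compounds whose fluorescence signal differed from control wells by over 3 SD, either direction, in both duplicate plates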
TRPC4 spec: tests whether TRPC6 inhibitors also affect mouse TRPC4; shares compounds with TRPC6 inh; HEK293 TRPC4/mu-opioid, membrane potential fluorescence; activity change, negative = inhibition, % at 10 µM; 920 compounds, 61% hits;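 active means rise or fall in signal beyond 3 SD of buffer-only wells in both replicate plates, either sign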;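 further: integrated kinetic ratio of fluorescence range over baseline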
HEK293 MPD ctr 2-1: second counter-screen for TRPC6 inhibitors: parental HEK293 cells; signal change vs control, % at 10 µM; 920 compounds, 31% hits; parental HEK293 membrane potential dye fluorescence; maximal acetylcholine challenge after compound addition; shares compounds with TRPC6 inh; AID 2779;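 active means membrane potential signal moving either way by over 3 SD of the maximum-effect control, in both duplicate plates, meaning non-specific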
HEK293 MPD ctr-1: checks TRPC6 inhibitor effects in parental HEK293 cells. shares compounds with TRPC6 inh. parental HEK293 membrane potential dye fluorescence. membrane potential signal change, % at 10 µM. AID 2780. 920 compounds, 60% hits;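 active means membrane potential signal shifting up or down by more than 3 SD of buffer-only wells, on both duplicate plates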
HEK293 MPD ctr-2: parental HEK293 nonspecific activity of TRPC6 modulators | shares compounds with TRPC6 inh | membrane potential dye fluorescence | membrane potential signal change, % at 10 µM | 2,400 compounds, 51% hits | AID 488924;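 active means membrane potential signal moves up or down beyond 5 SD from buffer-only wells, on both duplicate plates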
HEK293 MPD ctr 2-2: second counter-screen for TRPC6 modulators: effect in parental HEK293 cells; AID 488926; shares compounds with TRPC6 inh; 2,400 compounds, 14% hits; membrane potential dye fluorescence; after compound, maximal acetylcholine stimulation; inhibition, % at 10 µM;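 active means membrane potential signal drops by more than 5 SD from the mean control signal, in both duplicate plates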
TRPC4/MOR mod: tests whether TRPC6 modulators also affect mouse TRPC4 | shares compounds with TRPC6 inh | HEK293 TRPC4/mu-opioid, membrane potential fluorescence | percent change from control (negative = decrease, positive = increase), % at 10 µM | 2,400 compounds, 69% hits;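 active means membrane potential signal moved up or down beyond 5 SD of buffer control wells, in both duplicate plates, actives on both sides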
TRPC4/MOR inh 2: second selectivity test of TRPC6 modulators against mouse TRPC4; shares compounds with TRPC6 inh; HEK293 TRPC4/mu-opioid, membrane potential dye fluorescence; stimulated with maximal-effect DAMGO; inhibition, % at 10 µM; 2,400 compounds, 55% hits; AID 488928;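 active means drop in membrane potential signal beyond 5 SD of the control wells in both duplicate plates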;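 further: TRPC4 counter screen for TRPC6 hits run under conditions tuned for TRPC6 not TRPC4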
TRPC6 inh conf: confirmation of mouse TRPC6 inhibitors | shares compounds with TRPC6 inh | HEK293-TRPC6, membrane potential dye, ACh-evoked depolarization | inhibition, % at 10 µM | 3,300 compounds, 43% hits | AID 488960;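 active means fluorescence ratio falls more than 5 SD below the full-stimulation control mean, in both duplicate runs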;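 further: integrated fluorescence ratio of peak minus minimum over baseline after agonist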
TRPC6 act confirm: confirmation of mouse TRPC6 activators; activation, % at 10 µM; AID 488961; shares compounds with TRPC6 inh; HEK293-TRPC6 membrane potential dye fluorescence, FDSS; 2,800 compounds, 11% hits;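 active means ratio signal rise beyond 5 SD above unstimulated control wells' mean, seen in both duplicate runs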
A number is an active result. In the library only some 2.3% were active in any assay of this set; here they are far more common.

How did Cc1noc(C)c1S(=O)(=O)N1CCCC(C(=O)c2cccc(OC(C)C)c2)C1 (centres undefined) do in these assays?
TRPC4 act: inactive; TRPC6 activator: inactive; TRPC4 PAM: inactive; TRPC4 inh: inactive; TRPC6 inh: inactive

How did Cc1ccc(S(=O)(=O)N2CCC(C(=O)Nc3ccc(S(=O)(=O)N4CCCC4)cc3)CC2)cc1C do in these assays?
TRPC4 act: inactive; TRPC6 activator: inactive; TRPC4 PAM: inactive; TRPC4 inh: inactive; TRPC6 inh: inactive

How did COc1ccc(-c2nc3cc(C)ccn3c2NCC2CCCO2)cc1OC (centres undefined) do in these assays?
TRPC4 act: inactive; TRPC6 activator: inactive; TRPC4 PAM: inactive; TRPC4 inh: inactive; TRPC6 inh: -6.9; HEK293 MPD ctr-2: -223%; HEK293 MPD ctr 2-2: 80%; TRPC4/MOR mod: -38%; TRPC4/MOR inh 2: 44%; TRPC6 inh conf: 56%; TRPC6 act confirm: inactive

What do the screens show for `O=C1S/C(=C\c2ccc(N3CCOCC3)o2)C(=O)N1c1ccccc1`?
TRPC4 act: inactive; TRPC6 activator: inactive; TRPC4 PAM: inactive; TRPC4 inh: inactive; TRPC6 inh: inactive

What do the screens show for `CCOCCCn1c(=N)c(C(=O)NCc2ccc3c(c2)OCO3)cc2c(=O)n3cccc(C)c3nc21`?
TRPC4 act: inactive; TRPC6 activator: inactive; TRPC4 PAM: inactive; TRPC4 inh: inactive; TRPC6 inh: -5.1; HEK293 MPD ctr-2: inactive; HEK293 MPD ctr 2-2: inactive; TRPC4/MOR mod: -12%; TRPC4/MOR inh 2: 36%; TRPC6 inh conf: inactive; TRPC6 act confirm: inactive

How did CCc1ccc(NCc2ccc(OC)c(Cn3ccnc3)c2)cc1 do in these assays?
TRPC4 act: inactive; TRPC6 activator: inactive; TRPC4 PAM: inactive; TRPC4 inh: inactive; TRPC6 inh: -5.4; HEK293 MPD ctr-2: inactive; HEK293 MPD ctr 2-2: inactive; TRPC4/MOR mod: -10%; TRPC4/MOR inh 2: 52%; TRPC6 inh conf: 40%; TRPC6 act confirm: inactive

Results for COc1ccc(N(CCC(=O)Nc2ccccc2F)S(=O)(=O)c2ccc(C)cc2C)cc1 ?
TRPC4 act: inactive; TRPC6 activator: inactive; TRPC4 PAM: inactive; TRPC4 inh: inactive; TRPC6 inh: inactive

What do the screens show for `O=C(Nc1nnc(-c2ccccc2Cl)o1)c1ccc(S(=O)(=O)N2CCCCCC2)cc1`?
TRPC4 act: 71; TRPC6 activator: inactive; TRPC4 PAM: inactive; TRPC4 inh: inactive; TRPC6 inh: -6.29; HEK293 MPD ctr-2: inactive; HEK293 MPD ctr 2-2: inactive; TRPC4/MOR mod: -10.5%; TRPC4/MOR inh 2: inactive; TRPC6 inh conf: inactive; TRPC6 act confirm: inactive

What do the screens show for `Nc1nc(N2CCN(c3ccccn3)CC2)nc2ccccc12`?
TRPC4 act: inactive; TRPC6 activator: inactive; TRPC4 PAM: inactive; TRPC4 inh: inactive; TRPC6 inh: -6.87; TRPC4 spec 2: 49.0%; TRPC4 spec: -18.8%; HEK293 MPD ctr 2-1: inactive; HEK293 MPD ctr-1: -232.5%; TRPC6 inh conf: 61.6%; TRPC6 act confirm: inactive

Results for CN1CCN(c2nc3c(c(=O)n(C)c(=O)n3C)n2Cc2cccc3ccccc23)CC1 ?
TRPC4 act: inactive; TRPC6 activator: inactive; TRPC4 PAM: inactive; TRPC4 inh: inactive; TRPC6 inh: inactive

How did COc1ccccc1N1CCNC(C)C1=O (centres undefined) do in these assays?
TRPC4 act: inactive; TRPC6 activator: inactive; TRPC4 PAM: inactive; TRPC4 inh: inactive; TRPC6 inh: inactive

Results for COc1cc(/C=N/NC(=O)Nc2ccccc2)ccc1OC(C)=O ?
TRPC4 act: inactive; TRPC6 activator: inactive; TRPC4 PAM: inactive; TRPC4 inh: inactive; TRPC6 inh: inactive

Results for CC1CCN(CC(=O)Nc2ccc(N3CCCCCC3)cc2)CC1 ?
TRPC4 act: inactive; TRPC6 activator: inactive; TRPC4 PAM: inactive; TRPC4 inh: inactive; TRPC6 inh: -5.37; HEK293 MPD ctr-2: inactive; HEK293 MPD ctr 2-2: inactive; TRPC4/MOR mod: -17.0%; TRPC4/MOR inh 2: 38.5%; TRPC6 inh conf: inactive; TRPC6 act confirm: inactive

Results for Cc1oc(-c2ccc(Cl)cc2)nc1CN1CCCC(C(=O)NCc2ccco2)C1 (centres undefined) ?
TRPC4 act: inactive; TRPC6 activator: 16; TRPC4 PAM: inactive; TRPC4 inh: inactive; TRPC6 inh: -6.7; HEK293 MPD ctr-2: 114%; HEK293 MPD ctr 2-2: inactive; TRPC4/MOR mod: 20%; TRPC4/MOR inh 2: 51%; TRPC6 inh conf: 47%; TRPC6 act confirm: 92%

Results for COc1cc(/C=N/Nc2nc(N3CCCC3)nc(N3CCCC3)n2)ccc1OCc1ccccc1F ?
TRPC4 act: inactive; TRPC6 activator: inactive; TRPC4 PAM: inactive; TRPC4 inh: inactive; TRPC6 inh: -7.4; TRPC4 spec 2: inactive; TRPC4 spec: -14%; HEK293 MPD ctr 2-1: inactive; HEK293 MPD ctr-1: inactive; TRPC6 inh conf: inactive; TRPC6 act confirm: inactive

How did O=C(N/N=C/c1cccc([N+](=O)[O-])c1)c1ccccc1-n1cccc1 do in these assays?
TRPC4 act: inactive; TRPC6 activator: inactive; TRPC4 PAM: inactive; TRPC4 inh: inactive; TRPC6 inh: inactive

How did Cc1cc(NC(=O)CCSc2ccccc2)no1 do in these assays?
TRPC4 act: inactive; TRPC6 activator: inactive; TRPC4 PAM: inactive; TRPC4 inh: inactive; TRPC6 inh: inactive

What do the screens show for `CN1Cc2c(N3CCOCC3)nc3sc(C(=O)c4ccc(Br)cc4)c(N)c3c2CC1(C)C`?
TRPC4 act: inactive; TRPC6 activator: inactive; TRPC4 PAM: inactive; TRPC4 inh: inactive; TRPC6 inh: -7.21; TRPC4 spec 2: inactive; TRPC4 spec: -11.2%; HEK293 MPD ctr 2-1: inactive; HEK293 MPD ctr-1: -161.0%; TRPC6 inh conf: inactive; TRPC6 act confirm: inactive
